Source: ChEMBL document CHEMBL4350961, “Discovery of Pyrrolo[3,2- d]pyrimidin-4-one Derivatives as a New Class of Potent and Cell-Active Inhibitors of P300/CBP-Associated Factor Bromodomain” (J Med Chem, 2019)
The source made the active and inactive calls. The calls are words filed in the database; no cut-off is given here.

Tests used:
[1] = molecular target: Tyrosine-protein kinase BTK (Homo sapiens) (UniProt Q06187); assay: Inhibition of full-length recombinant human BTK at 10 uM using KVEKIGEGTYGVVYK as substrate measured after 40 mins in presence of [gamma33P]ATP by scintillation counting method
Chain of Tyrosine-protein kinase BTK (Homo sapiens) (Q06187 whole entry): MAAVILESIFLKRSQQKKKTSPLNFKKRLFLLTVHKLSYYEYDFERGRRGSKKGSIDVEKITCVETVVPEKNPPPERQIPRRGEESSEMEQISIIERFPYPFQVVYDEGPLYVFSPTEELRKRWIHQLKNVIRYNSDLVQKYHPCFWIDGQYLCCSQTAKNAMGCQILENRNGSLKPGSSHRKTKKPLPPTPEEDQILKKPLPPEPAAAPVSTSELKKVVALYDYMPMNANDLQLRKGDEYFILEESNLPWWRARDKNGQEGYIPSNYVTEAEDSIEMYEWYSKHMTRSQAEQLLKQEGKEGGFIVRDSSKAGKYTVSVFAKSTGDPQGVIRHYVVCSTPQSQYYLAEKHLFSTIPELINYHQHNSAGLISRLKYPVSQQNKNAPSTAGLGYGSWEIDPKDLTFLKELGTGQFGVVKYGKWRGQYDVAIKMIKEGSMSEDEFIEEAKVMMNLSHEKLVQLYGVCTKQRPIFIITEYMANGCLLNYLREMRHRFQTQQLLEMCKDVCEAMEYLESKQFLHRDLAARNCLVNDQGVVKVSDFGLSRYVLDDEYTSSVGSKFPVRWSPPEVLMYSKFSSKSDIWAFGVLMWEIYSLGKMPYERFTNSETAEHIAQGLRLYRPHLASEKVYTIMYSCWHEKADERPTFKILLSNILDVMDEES
Outline: (§1)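 Kinase panel of 422 kinases screened by Eurofins KinaseProfiler at a single test-compound concentration of 10 µM.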

[2] = molecular target: Serine/threonine-protein kinase pim-2 (Homo sapiens) (UniProt Q9P1W9); assay: Inhibition of recombinant human Pim2 (2 to end residues) at 10 uM using RSRHSSYPAGT as substrate measured after 40 mins in presence of [gamma33P]ATP by scintillation counting method
Chain of Serine/threonine-protein kinase pim-2 (Homo sapiens) (Q9P1W9 whole entry, looked up): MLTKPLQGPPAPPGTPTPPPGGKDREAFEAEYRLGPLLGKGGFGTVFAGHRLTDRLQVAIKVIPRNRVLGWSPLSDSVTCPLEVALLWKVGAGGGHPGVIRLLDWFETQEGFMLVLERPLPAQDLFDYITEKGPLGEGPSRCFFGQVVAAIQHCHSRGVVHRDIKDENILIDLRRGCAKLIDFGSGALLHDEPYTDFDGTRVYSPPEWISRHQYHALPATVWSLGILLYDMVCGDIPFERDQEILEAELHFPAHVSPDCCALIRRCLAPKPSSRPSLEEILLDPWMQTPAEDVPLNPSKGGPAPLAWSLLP

[3] = molecular target: Serine/threonine-protein kinase Sgk3 (Homo sapiens) (UniProt Q96BR1); assay: Inhibition of human SGK3 (119 to end residues) using GRPRTSSFAEGKK as substrate measured after 40 mins in presence of [gamma33P]ATP by scintillation counting method; outline: as §1
[4] = organism: Homo sapiens; assay: Inhibition of recombinant full-length human PI3K p120gamma R459Q mutant at 10 uM using phosphatidylinositol-4, 5-bisphosphate as substrate measured after 40 mins by fluorescence assay
[5] = molecular target: Dual specificity protein kinase CLK4 (Homo sapiens) (UniProt Q9HAZ1); assay: Inhibition of recombinant human CLK4 (128 to end residues) at 10 uM using YRRAAVPPSPSLSRHSSPHQS(p)EDEEE as substrate measured after 40 mins in presence of [gamma33P]ATP by scintillation counting method
Chain of Dual specificity protein kinase CLK4 (Homo sapiens) (Q9HAZ1 whole entry, looked up): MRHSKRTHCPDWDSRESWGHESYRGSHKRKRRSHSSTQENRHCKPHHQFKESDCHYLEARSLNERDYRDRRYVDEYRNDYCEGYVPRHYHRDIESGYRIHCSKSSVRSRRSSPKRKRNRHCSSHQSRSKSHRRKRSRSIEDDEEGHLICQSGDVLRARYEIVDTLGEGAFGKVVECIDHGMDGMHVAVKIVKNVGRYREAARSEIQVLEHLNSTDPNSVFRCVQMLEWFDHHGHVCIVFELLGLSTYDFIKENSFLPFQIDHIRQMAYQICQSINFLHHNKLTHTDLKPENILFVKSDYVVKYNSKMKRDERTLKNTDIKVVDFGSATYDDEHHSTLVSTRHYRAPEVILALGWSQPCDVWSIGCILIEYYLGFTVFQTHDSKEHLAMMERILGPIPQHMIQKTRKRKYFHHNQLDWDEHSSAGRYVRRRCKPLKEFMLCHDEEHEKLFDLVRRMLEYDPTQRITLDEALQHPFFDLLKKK

[6] = molecular target: SRSF protein kinase 1 (Homo sapiens) (UniProt Q96SB4); assay: Inhibition of human SRPK1 (2 to end residues) using RSRSRSRSRSRSRSR as substrate measured after 40 mins in presence of [gamma33P]ATP by scintillation counting method; outline: as §1
[7] = molecular target: Myotonin-protein kinase (Homo sapiens) (UniProt Q09013); assay: Inhibition of recombinant human DMPK (1 to 549 residues) at 10 uM using KKSRGDYMTMQIG as substrate measured after 40 mins in presence of [gamma33P]ATP by scintillation counting method
[8] = molecular target: Calcium/calmodulin-dependent protein kinase type IV (Homo sapiens) (UniProt Q16566); assay: Inhibition of recombinant full-length human CaMK4 at 10 uM using calmodulin as substrate measured after 40 mins in presence of [gamma33P]ATP by scintillation counting method
Chain of Calcium/calmodulin-dependent protein kinase type IV (Homo sapiens) (Q16566 whole entry): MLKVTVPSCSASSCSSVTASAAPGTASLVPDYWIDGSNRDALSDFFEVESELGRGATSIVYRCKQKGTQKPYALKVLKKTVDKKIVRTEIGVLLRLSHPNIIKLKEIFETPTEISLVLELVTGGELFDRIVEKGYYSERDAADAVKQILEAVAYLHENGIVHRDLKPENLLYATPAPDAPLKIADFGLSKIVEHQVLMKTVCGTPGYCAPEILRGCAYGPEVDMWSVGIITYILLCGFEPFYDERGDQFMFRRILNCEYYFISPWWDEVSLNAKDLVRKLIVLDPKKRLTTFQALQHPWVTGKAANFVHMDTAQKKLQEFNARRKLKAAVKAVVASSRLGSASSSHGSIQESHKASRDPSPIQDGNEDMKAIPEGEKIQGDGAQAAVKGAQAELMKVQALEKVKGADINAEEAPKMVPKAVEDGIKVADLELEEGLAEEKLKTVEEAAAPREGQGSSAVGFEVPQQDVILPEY

[9] = molecular target: Mitogen-activated protein kinase 13 (Homo sapiens) (UniProt O15264); assay: Inhibition of recombinant full-length human SAPK4 at 10 uM using myelin basic protein as substrate measured after 40 mins in presence of [gamma33P]ATP by scintillation counting method
[10] = molecular target: 5'-AMP-activated protein kinase catalytic subunit alpha-1 (Homo sapiens) (UniProt Q13131); assay: Inhibition of recombinant full-length human AMPKalpha1 at 10 uM using AMARAASAAALARRR as substrate measured after 40 mins in presence of [gamma33P]ATP by scintillation counting method
Chain of 5'-AMP-activated protein kinase catalytic subunit alpha-1 (Homo sapiens) (Q13131 whole entry, looked up, the tested form may be a part): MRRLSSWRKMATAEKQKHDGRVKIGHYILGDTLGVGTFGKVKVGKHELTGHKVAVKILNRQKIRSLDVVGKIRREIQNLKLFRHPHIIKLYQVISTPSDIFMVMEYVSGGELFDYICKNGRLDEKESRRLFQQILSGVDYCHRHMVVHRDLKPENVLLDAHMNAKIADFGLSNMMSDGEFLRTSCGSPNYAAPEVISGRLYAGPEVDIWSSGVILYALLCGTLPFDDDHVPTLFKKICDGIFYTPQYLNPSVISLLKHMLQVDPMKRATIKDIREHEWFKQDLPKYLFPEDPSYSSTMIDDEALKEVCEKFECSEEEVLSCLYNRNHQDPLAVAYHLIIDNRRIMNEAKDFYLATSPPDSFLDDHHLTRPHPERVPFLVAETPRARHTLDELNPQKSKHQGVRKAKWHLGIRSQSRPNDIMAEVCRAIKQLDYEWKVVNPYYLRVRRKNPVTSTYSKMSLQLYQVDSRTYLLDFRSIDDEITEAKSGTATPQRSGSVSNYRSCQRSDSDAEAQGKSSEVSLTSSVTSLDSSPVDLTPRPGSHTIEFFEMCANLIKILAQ

[11] = molecular target: Serine/threonine-protein kinase PLK3 (Homo sapiens) (UniProt Q9H4B4); assay: Inhibition of recombinant human Plk3 (19 to 301 residues) at 10 uM using casein as substrate measured after 40 mins in presence of [gamma33P]ATP by scintillation counting method
[12] = molecular target: Serine/threonine-protein kinase MARK2 (Homo sapiens) (UniProt Q7KZI7); assay: Inhibition of recombinant full-length human PAR1Balpha at 10 uM using KKKVSRSGLYRSPSMPENLNRPR as substrate measured after 40 mins in presence of [gamma33P]ATP by scintillation counting method
[13] = molecular target: Receptor-interacting serine/threonine-protein kinase 1 (Homo sapiens) (UniProt Q13546); assay: Inhibition of human RIPK1 (8 to 322 residues) using myelin basic protein as substrate measured after 120 mins in presence of [gamma33P]ATP by scintillation counting method; outline: as §1
[14] = molecular target: Myosin-IIIb (Homo sapiens) (UniProt Q8WXR4); assay: Inhibition of recombinant full-length human MYO3B (1 to 326 residues) at 10 uM using RLGRDKYKTLRQIRQ as substrate measured after 40 mins in presence of [gamma33P]ATP by scintillation counting method
[15] = molecular target: G protein-coupled receptor kinase 5 (Homo sapiens) (UniProt P34947); assay: Inhibition of recombinant full-length human GRK5 at 10 uM using casein as substrate measured after 40 mins in presence of [gamma33P]ATP by scintillation counting method
[16] = Clearance in human liver microsomes at 1 uM in presence of NADPH by LC-MS analysis; type: ADME, Microsome; conditions: read-out: CLH
Outline: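 Compound at 1 μM with 0.5 mg/mL human liver microsomes and 1 mM NADPH; sampled at 0, 5, 15, 30 and 45 min, stopped with acetonitrile, then centrifuged.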

[17] = molecular target: Tau-tubulin kinase 1 (Homo sapiens) (UniProt Q5TCY1); assay: Inhibition of human TTBK1 (1 to 479 residues) using Casein as substrate measured after 40 mins in presence of [gamma33P]ATP by scintillation counting method
[18] = molecular target: Histone acetyltransferase p300 (Homo sapiens) (UniProt Q09472); assay: Binding affinity to human N-terminal His-tagged EP300 assessed as change in melting temperature at 10 uM by SYPRO orange dye-based fluorescence assay
Outline: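 Thermal shift with His-tagged human bromodomain at 2 μM final in 10 mM HEPES pH 7.5, 500 mM NaCl. Compound at 10 μM final with 0.1% DMSO; SYPRO Orange at 1:1000. Equilibrated 3 min at 25 °C, then heated from 25 to 95 °C at 1 °C/min. Melting temperature shift taken from fluorescence; at least duplicate.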

[19] = test system: Tyrosine-protein kinase ABL1 (Homo sapiens), P00519 [H396P]; assay: Inhibition of recombinant human ABL H396P mutant (27 to end residues) at 10 uM using EAIYAAPFAKKK as substrate measured after 40 mins in presence of [gamma33P]ATP by scintillation counting method
[20] = molecular target: Testis-specific serine/threonine-protein kinase 1 (Homo sapiens) (UniProt Q9BXA7); assay: Inhibition of recombinant full-length human TSSK1 at 10 uM using KKKVSRSGLYRSPSMPENLNRPR as substrate measured after 120 mins in presence of [gamma33P]ATP by scintillation counting method
Chain of Testis-specific serine/threonine-protein kinase 1 (Homo sapiens) (Q9BXA7 whole entry, the tested form may be a part): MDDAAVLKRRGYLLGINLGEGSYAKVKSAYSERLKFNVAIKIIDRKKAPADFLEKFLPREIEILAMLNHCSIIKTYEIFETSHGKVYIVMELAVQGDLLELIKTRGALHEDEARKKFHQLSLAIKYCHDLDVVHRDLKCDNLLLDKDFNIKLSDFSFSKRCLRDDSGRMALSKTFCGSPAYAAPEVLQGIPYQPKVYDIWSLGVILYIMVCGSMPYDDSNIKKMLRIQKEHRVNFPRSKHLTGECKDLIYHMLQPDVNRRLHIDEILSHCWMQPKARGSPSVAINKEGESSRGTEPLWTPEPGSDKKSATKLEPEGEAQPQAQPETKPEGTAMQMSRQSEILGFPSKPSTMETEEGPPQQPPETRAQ

[21] = molecular target: LIM domain kinase 2 (Homo sapiens) (UniProt P53671); assay: Inhibition of recombinant human LIMK2 at 10 uM by radiometric method
Chain of LIM domain kinase 2 (Homo sapiens) (P53671 whole entry, looked up, the tested form may be a part): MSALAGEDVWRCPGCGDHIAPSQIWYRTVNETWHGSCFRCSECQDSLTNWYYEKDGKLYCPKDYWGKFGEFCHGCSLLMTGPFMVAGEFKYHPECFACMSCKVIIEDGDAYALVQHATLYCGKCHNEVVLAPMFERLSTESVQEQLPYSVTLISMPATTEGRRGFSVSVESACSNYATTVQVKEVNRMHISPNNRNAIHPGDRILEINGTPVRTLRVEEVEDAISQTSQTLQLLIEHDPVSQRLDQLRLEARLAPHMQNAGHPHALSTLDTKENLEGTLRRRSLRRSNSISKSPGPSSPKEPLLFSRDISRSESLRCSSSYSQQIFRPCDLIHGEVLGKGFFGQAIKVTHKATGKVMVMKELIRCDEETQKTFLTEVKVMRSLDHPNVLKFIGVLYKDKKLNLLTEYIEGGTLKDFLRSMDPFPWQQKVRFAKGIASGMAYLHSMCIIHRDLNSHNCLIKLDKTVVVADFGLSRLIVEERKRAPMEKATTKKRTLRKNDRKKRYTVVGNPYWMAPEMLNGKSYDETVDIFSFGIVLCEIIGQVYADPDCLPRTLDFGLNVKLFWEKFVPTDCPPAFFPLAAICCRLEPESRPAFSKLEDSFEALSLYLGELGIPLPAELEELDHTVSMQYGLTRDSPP

[22] = molecular target: Testis-specific serine/threonine-protein kinase 4 (Homo sapiens) (UniProt Q6SA08); assay: Inhibition of recombinant full-length human TSSK4 at 10 uM using KKLNRTLSFAEPG as substrate measured after 40 mins in presence of [gamma33P]ATP by scintillation counting method
Chain of Testis-specific serine/threonine-protein kinase 4 (Homo sapiens) (Q6SA08 whole entry): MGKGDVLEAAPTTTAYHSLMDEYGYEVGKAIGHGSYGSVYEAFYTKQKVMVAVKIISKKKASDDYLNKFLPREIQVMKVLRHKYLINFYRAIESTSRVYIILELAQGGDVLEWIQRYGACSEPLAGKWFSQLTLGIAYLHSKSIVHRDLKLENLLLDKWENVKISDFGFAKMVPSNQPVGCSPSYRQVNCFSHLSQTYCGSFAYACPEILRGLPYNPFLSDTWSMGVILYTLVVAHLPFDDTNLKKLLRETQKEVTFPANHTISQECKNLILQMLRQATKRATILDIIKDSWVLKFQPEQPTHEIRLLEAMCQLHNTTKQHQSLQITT

[23] = test system: Epidermal growth factor receptor (Homo sapiens), P00533 [T790M]; assay: Inhibition of recombinant human EGFR T790M mutant (696 to end residues) at 10 uM using GGMEDIYFEFMGGKKK as substrate measured after 40 mins in presence of [gamma33P]ATP by scintillation counting method
Chain of Epidermal growth factor receptor (Homo sapiens), P00533 [T790M] (P00533 whole entry T790M): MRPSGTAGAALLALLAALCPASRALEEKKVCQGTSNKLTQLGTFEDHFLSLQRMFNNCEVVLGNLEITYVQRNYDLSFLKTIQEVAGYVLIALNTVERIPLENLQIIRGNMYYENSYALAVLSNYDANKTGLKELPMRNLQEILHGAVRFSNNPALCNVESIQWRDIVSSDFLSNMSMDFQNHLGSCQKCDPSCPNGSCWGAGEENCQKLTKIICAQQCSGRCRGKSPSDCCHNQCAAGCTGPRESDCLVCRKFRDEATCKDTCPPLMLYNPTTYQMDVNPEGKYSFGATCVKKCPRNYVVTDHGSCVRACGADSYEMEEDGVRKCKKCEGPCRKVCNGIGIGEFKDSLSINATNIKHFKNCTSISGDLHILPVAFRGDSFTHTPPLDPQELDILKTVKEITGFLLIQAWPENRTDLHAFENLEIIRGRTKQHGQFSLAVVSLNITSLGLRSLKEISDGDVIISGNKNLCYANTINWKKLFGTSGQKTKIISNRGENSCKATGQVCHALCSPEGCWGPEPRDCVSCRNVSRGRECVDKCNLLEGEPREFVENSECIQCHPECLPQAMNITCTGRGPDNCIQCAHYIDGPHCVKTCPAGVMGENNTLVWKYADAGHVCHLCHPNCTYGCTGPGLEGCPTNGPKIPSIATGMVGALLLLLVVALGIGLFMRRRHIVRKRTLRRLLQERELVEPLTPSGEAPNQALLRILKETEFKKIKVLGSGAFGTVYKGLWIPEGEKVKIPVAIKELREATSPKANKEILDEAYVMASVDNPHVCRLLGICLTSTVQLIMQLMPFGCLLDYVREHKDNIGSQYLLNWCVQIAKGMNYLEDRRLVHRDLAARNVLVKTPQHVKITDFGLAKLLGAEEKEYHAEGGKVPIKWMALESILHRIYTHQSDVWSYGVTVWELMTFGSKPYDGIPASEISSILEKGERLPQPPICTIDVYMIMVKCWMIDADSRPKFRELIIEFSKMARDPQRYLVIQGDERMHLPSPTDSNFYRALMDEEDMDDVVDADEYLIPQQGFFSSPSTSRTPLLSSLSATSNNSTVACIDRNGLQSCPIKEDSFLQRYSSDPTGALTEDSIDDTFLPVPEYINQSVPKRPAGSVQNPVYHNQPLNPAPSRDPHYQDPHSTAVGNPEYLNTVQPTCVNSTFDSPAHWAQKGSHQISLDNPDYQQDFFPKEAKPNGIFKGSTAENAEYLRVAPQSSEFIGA

For CN1C[C@H](Nc2nc3cc[nH]c3c(=O)n2C)C[C@H](c2ccc3c(c2)OCCO3)C1, the inhibition [1] was “inactive”, the inhibition [2] was “inactive” and the inhibition [3] was “inactive”. The inhibition [4] was “inactive”, the inhibition [5] was “inactive” and the inhibition [6] was “inactive”. The inhibition [7] was “inactive”, the inhibition [8] was “inactive” and the inhibition [9] was “inactive”. The inhibition [10] was “inactive”, the inhibition [11] was “inactive” and the inhibition [12] was “inactive”. The inhibition [13] was “inactive”, the inhibition [14] was “inactive” and the inhibition [15] was “inactive”. The CLint scaled at 1 µM [16] was 45 mL/min/kg, the inhibition [17] was “inactive” and the ΔTm [18] was 0.1 °C. The inhibition [19] was “inactive”, the inhibition [20] was “inactive” and the inhibition [21] was “inactive”. For the same molecule, the inhibition [22] was “inactive” and the inhibition [23] was “inactive”.
